Test results as given in PMC8359310 (British Journal of Clinical Pharmacology, 2020).

What was measured:
[1] = test system: breast cancer resistant protein (BCRP); experiment: In vitro inhibition of transporter BCRP by capmatinib; format: in vitro ADME; conditions: 400 mg twice daily
[2] = Capmatinib plasma concentrations in DDI and post‐DDI phase; format: in vivo, human; conditions: 400 mg twice daily
[3] = test system: MET‐dysregulated advanced solid tumours; experiment: Antitumour activity by Investigator's assessment per RECIST 1.1; format: in vivo, human
How it was run: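 Adults (≥18 years) with refractory MET-dysregulated advanced solid tumours (amplification with gene copy number ≥4 by FISH or qPCR, IHC intensity +3 in ≥50% of tumour cells, or exon 14 deletion mutation). Test compound given orally at 400 mg twice daily, then continued on 21-day cycles. Investigator-read CT every 6 weeks. Patients stopping for other reasons were followed until progression, new therapy or death.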

Safety assessments = format: in vivo, human
[4] = Estimated maximum luminal concentration in the gut; parameters: species or system human; conditions: therapeutic dose 400 mg twice daily; dose/250 mL
p‐glycoprotein (P‐gp) = conditions: in vitro, cited from earlier work
[5] = test system: breast cancer resistant protein (BCRP); conditions: in vitro, cited from earlier work
[6] = target: organic anion transporting polypeptide (OATP) 1B1; conditions: read-out: Ki for OATP1B1; in vitro; ref data on file; cited from earlier work
OATP1B3 = conditions: read-out: Ki for OATP1B3; in vitro; ref data on file; cited from earlier work
[7] = cited from earlier work
[8] = one of the capmatinib studies; ref data on file; cited from earlier work
[9] = regardless of study drug relationship

## CNC(=O)c1ccc(-c2cnc3ncc(Cc4ccc5ncccc5c4)n3n2)cc1F [capmatinib]
[1]
  maximum luminal gut concentration relative to Ki for BCRP: > 300 fold
[2]; Cycle 2 Day 1 (post‐DDI phase)
  geometric mean predose concentration: 529 ng/mL
[2]; Day 22 (DDI phase)
  geometric mean predose concentration: 407 ng/mL
[2]; human, oral
  concentration at 2 h: 3960 ng/mL
[3]; all patients n = 32
  Best overall response: Progressive disease (PD): 17 (53.1) n (%)
  Best overall response: Unknown: 7 (21.9) n (%)
  complete response (CR) or partial response (PR): No patient
[3]; in vivo
  disease control rate (CR + PR + SD): 25%
  patients with PD as best overall response: 53.1%
  patients with stable disease as best overall response: 25%
  patients with unknown response: 21.9%
Safety assessments; all events grade 3/4
  patients with AEs leading to study drug discontinuation: 9.4%
Safety assessments; all grades
  patients with treatment‐related AEs: 78.1%
  treatment‐related asthenia, patients: 18.8%
  treatment‐related dyspepsia, patients: 15.6%
  treatment‐related nausea, patients: 34.4%
  treatment‐related peripheral oedema, patients: 12.5%
  treatment‐related vomiting, patients: 34.4%
Safety assessments; both Grade ≤2
  nausea leading to dose adjustment or dose interruption, patients: 6.3%
Safety assessments; in vivo
  alterations in the electrocardiograph: No clinically relevant alterations
  on‐treatment deaths: 18.8%
  on‐treatment deaths due to AE (respiratory tract infection): 3.1%
  on‐treatment deaths due to AEs with disease progression as contributing reason: 9.4%
  on‐treatment deaths due to disease progression: 6.3%
  other treatment‐related SAEs: anaemia, abdominal pain and malaise, each: 1 patient
  patients who died during the study: 25.0%
  patients with AEs requiring dose adjustment or study drug interruption: 40.6%
  patients with treatment‐related Grade 3/4 AEs: 25.0%
  patients with treatment‐related SAEs: 12.5%
  treatment‐related Grade 3/4 vomiting, patients: 6.3%
  treatment‐related SAE vomiting, patients: 9.4%
Safety assessments; [9]
  Abdominal pain upper, Grade 3/4: 0 n (%)
  Abdominal pain upper, all grades: 4 (12.5) n (%)
  Abdominal pain, Grade 3/4: 1 (3.1) n (%)
  Abdominal pain, all grades: 3 (9.4) n (%)
  Anaemia, Grade 3/4: 3 (9.4) n (%)
  Anaemia, all grades: 7 (21.9) n (%)
  Asthenia, Grade 3/4: 2 (6.3) n (%)
  Asthenia, all grades: 14 (43.8) n (%)
  Back pain, Grade 3/4: 1 (3.1) n (%)
  Back pain, all grades: 6 (18.8) n (%)
  Blood albumin decreased, Grade 3/4: 1 (3.1) n (%)
  Blood albumin decreased, all grades: 2 (6.3) n (%)
  Candida infection, Grade 3/4: 0 n (%)
  Candida infection, all grades: 2 (6.3) n (%)
  Constipation, Grade 3/4: 0 n (%)
  Constipation, all grades: 13 (40.6) n (%)
  Cough, Grade 3/4: 0 n (%)
  Cough, all grades: 5 (15.6) n (%)
  Decreased appetite, Grade 3/4: 1 (3.1) n (%)
  Decreased appetite, all grades: 7 (21.9) n (%)
  Depression, Grade 3/4: 0 n (%)
  Depression, all grades: 2 (6.3) n (%)
  Diarrhoea, Grade 3/4: 1 (3.1) n (%)
  Diarrhoea, all grades: 6 (18.8) n (%)
  Dyspepsia, Grade 3/4: 0 n (%)
  Dyspepsia, all grades: 7 (21.9) n (%)
  Dyspnoea, Grade 3/4: 2 (6.3) n (%)
  Dyspnoea, all grades: 6 (18.8) n (%)
  Fatigue, Grade 3/4: 0 n (%)
  Fatigue, all grades: 4 (12.5) n (%)
  Headache, Grade 3/4: 0 n (%)
  Headache, all grades: 2 (6.3) n (%)
  Hypotension, Grade 3/4: 1 (3.1) n (%)
  Hypotension, all grades: 2 (6.3) n (%)
  Increased blood bilirubin, Grade 3/4: 1 (3.1) n (%)
  Increased blood bilirubin, all grades: 5 (15.6) n (%)
  Lymphocyte count decreased, Grade 3/4: 1 (3.1) n (%)
  Lymphocyte count decreased, all grades: 2 (6.3) n (%)
  Nausea, Grade 3/4: 2 (6.3) n (%)
  Nausea, all grades: 18 (56.3) n (%)
  Oedema peripheral, Grade 3/4: 0 n (%)
  Oedema peripheral, all grades: 9 (28.1) n (%)
  Pulmonary embolism, Grade 3/4: 3 (9.4) n (%)
  Pulmonary embolism, all grades: 3 (9.4) n (%)
  Pyrexia, Grade 3/4: 1 (3.1) n (%)
  Pyrexia, all grades: 8 (25.0) n (%)
  Rash, Grade 3/4: 0 n (%)
  Rash, all grades: 2 (6.3) n (%)
  Respiratory tract infection, Grade 3/4: 1 (3.1) n (%)
  Respiratory tract infection, all grades: 5 (15.6) n (%)
  Total adverse events, Grade 3/4: 18 (56.3) n (%)
  Total adverse events, all grades: 32 (100) n (%)
  Urinary tract infection, Grade 3/4: 0 n (%)
  Urinary tract infection, all grades: 3 (9.4) n (%)
  Vertigo, Grade 3/4: 0 n (%)
  Vertigo, all grades: 2 (6.3) n (%)
  Vitamin K decreased, Grade 3/4: 1 (3.1) n (%)
  Vitamin K decreased, all grades: 3 (9.4) n (%)
  Vomiting, Grade 3/4: 2 (6.3) n (%)
  Vomiting, all grades: 13 (40.6) n (%)
  Weight decreased, Grade 3/4: 0 n (%)
  Weight decreased, all grades: 2 (6.3) n (%)
  anaemia, Grade 3/4, patients: 9.4%
  anaemia, all grades, patients: 21.9%
  asthenia, Grade 3/4, patients: 6.3%
  asthenia, all grades, patients: 43.8%
  constipation, all grades, patients: 40.6%
  decreased appetite, all grades, patients: 21.9%
  dyspepsia, all grades, patients: 21.9%
  dyspnoea, Grade 3/4, patients: 6.3%
  nausea, Grade 3/4, patients: 6.3%
  nausea, all grades, patients: 56.3%
  patients with Grade 3/4 AEs: 56.3%
  patients with Grade 3/4 SAEs: 40.6%
  patients with SAEs of any grade: 53.1%
  peripheral oedema, all grades, patients: 28.1%
  pulmonary embolism, Grade 3/4, patients: 9.4%
  pyrexia, all grades, patients: 25%
  vomiting, Grade 3/4, patients: 6.3%
  vomiting, all grades, patients: 40.6%
Safety assessments; regardless of study drug relationship, 32 enrolled
  enrolled patients who experienced at least 1 AE: 32 patients
Safety assessments; some subjects, none clinically relevant or reported as AE
  serum creatinine change: low‐grade creatinine increase
[4]
  estimated maximum luminal concentration in the gut: approximately 3880 μM
p‐glycoprotein (P‐gp); read-out: IC50 for inhibition of P‐gp
  IC50: 12 µM
p‐glycoprotein (P‐gp); read-out: Ki for P‐gp, ref data on file
  Ki: 12 µM
[5]; read-out: IC50 for inhibition of BCRP
  IC50: 16.4 µM
[5]; read-out: Ki for BCRP, ref data on file
  Ki: 8.2 µM
[6]
  Ki: 5.1 µM
OATP1B3
  Ki: 5.2 µM
[7]; consecutive twice daily dosing
  steady state expected to be reached by: ≤ 3 days
[7]; oral administration
  time to maximum plasma concentration (Tmax): 1 to 2 h
[8]
  cystatin C level following capmatinib treatment: No change
